Experiment [1] concerns E. coli ATCC25922 persister cells. Nature of the experiment: Killing efficacy on persister cells. The experiment is classed as cell-based. As to conditions: ampicillin 8×MIC.
In experiment [2] the test system is E. coli ATCC25922. Nature of the experiment: Mice wound. It is filed as in vivo. As to conditions: topical, 15 μL of 4 mg/mL every 4 h, 3 times. In outline:
(§1)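 Female ICR mice (6–8 weeks), pentobarbital-anaesthetised (75 mg/kg ip), backs shaved; 6-mm full-thickness punch wounds. Bacteria grown in LB (37 °C, 9 h) and dropped onto wounds in saline: S. aureus 3 × 10^6 or E. coli 1 × 10^8 CFU/mL. Treatment in saline started 24 h post-infection; saline controls. Wound tissue excised 4 h after final application for CFU counts; n = 10.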

For experiment [3], the system named is S. aureus USA300 LAC biofilm. Nature of the experiment: Anti-biofilm assay. The experiment is classed as cell-based.
Experiment [4] relates to S. aureus USA300 LAC. Nature of the experiment: Mice wound. To be noted: topical, 15 μL of 4 mg/mL every 4 h, 3 times. It is filed as in vivo. In outline:
as §1

In experiment [5] the test system is S. aureus USA300 LAC. Nature of the experiment: In vitro bacterial killing kinetics. To be noted: exponential growth phase; PBGProOx20 2×MIC and 4×MIC, vancomycin 4×MIC. It is filed as cell-based.
Experiment [6] deals with S. aureus USA300 LAC. Nature of the experiment: Mice subcutaneous infection model. The experiment is classed as in vivo. As to conditions: 4 mg/mL every 12 h, 3 times.
The test system of experiment [7] is S. aureus USA300 LAC. Nature of the experiment: Mice meningitis model. It is filed as in vivo. To be noted: 40 mg/kg intraperitoneal daily, 6 times; saline 17%.
For experiment [8], the system named is S. aureus USA300 persister cells. The experiment can be described thus: Killing efficacy on persister cells. The experiment is classed as cell-based. As to conditions: ciprofloxacin 10×MIC.
For experiment [9], the system named is S. aureus-PBGProOx20-P32, S. aureus-ciprofloxacin-P32. Nature of the experiment: Cross resistance. It is filed as cell-based. To be noted: 0.5×MIC, P32 bacteria tested against antibiotics.
Experiment [10] concerns E. coli ATCC25922. The experiment can be described thus: Mice meningitis model. To be noted: 40 mg/kg intraperitoneal daily, 6 times; saline 17%. The experiment is classed as in vivo.
Experiment [11] concerns E. coli ATCC25922. Nature of the experiment: Drug resistance study. The experiment is classed as cell-based. To be noted: continuous treatment at 0.5×MIC.
Experiment [12] deals with E. coli-PBGProOx20-P32, E. coli-moxifloxacin-P32. The experiment can be described thus: Cross resistance. To be noted: 0.5×MIC, P32 bacteria tested against antibiotics. It is filed as cell-based.
For experiment [13], the system named is E. coli ATCC25922 biofilm. The experiment can be described thus: Anti-biofilm assay. It is filed as cell-based.

Turning to `CC1(C)S[C@@H]2[C@H](NC(=O)[C@H](N)c3ccccc3)C(=O)N2[C@H]1C(=O)O` [Ampicillin, ampicillin], in experiment [1], the “persister cell viability under antibiotic” value is reported as “maintained sustained viability”.
In the case of `C[C@@H](O)[C@H]1C(=O)N2C(C(=O)O)=C(SCCN=CN)C[C@H]12` [Imipenem, imipenem], the “reduction of bacteria in infected wounds” value in [2] was 2.1 logs.
Take `CN[C@H](CC(C)C)C(=O)N[C@H]1C(=O)N[C@@H](CC(N)=O)C(=O)N[C@H]2C(=O)N[C@H]3C(=O)N[C@H](C(=O)N[C@H](C(=O)O)c4cc(O)cc(O)c4-c4cc3ccc4O)[C@H](O)c3ccc(c(Cl)c3)Oc3cc2cc(c3O[C@@H]2O[C@H](CO)[C@@H](O)[C@H](O)[C@H]2O[C@H]2C[C@](C)(N)[C@H](O)[C@H](C)O2)Oc2ccc(cc2Cl)[C@H]1O` [Vancomycin, vancomycin]: the “concentration eradicating mature biofilm” value in experiment [3] is “poor anti-biofilm activity”. Also, in [4], the “reduction of bacteria in infected wounds” value came to 1.2 logs. Besides, the “eradication in time-killing kinetics” value in experiment [5] is listed as “unable to eradicate S. aureus”. In addition, the “reduction of bacterial load in infected skin” value in experiment [6] was “less than 0.5 log CFU/g”. Besides, the “survival rate, meningitis” value in [7] came out at 50%.
Turning to `O=C(O)c1cn(C2CC2)c2cc(N3CCNCC3)c(F)cc2c1=O` [ciprofloxacin], the “persister cell viability under antibiotic” value in experiment [8] was “maintained sustained viability”. Also, in experiment [9], the “cross-resistance of bacteria treated for 32 passages” value was “acquired resistance to four quinolone antibiotics and ampicillin”.
In the case of `C[C@@H](O)[C@H]1C(=O)N2C(C(=O)O)=C(S[C@@H]3CN[C@H](C(=O)N(C)C)C3)[C@H](C)[C@H]12` [meropenem], in [10], the “survival rate, meningitis” value worked out at 100%.
For the molecule `COc1c(N2C[C@@H]3CCCN[C@@H]3C2)c(F)cc2c(=O)c(C(=O)O)cn(C3CC3)c12` [moxifloxacin], the “increase in MIC after 32 passages” value in [11] came out at 32 fold. The “cross-resistance of bacteria treated for 32 passages” value in experiment [12] was “acquired resistance to four quinolone antibiotics and ampicillin”.
Turning to colistin, the “concentration eradicating mature biofilm” value in experiment [13] was 256 ×MIC.
